Measurements reported in ChEMBL document CHEMBL5678808, “Human target validation of phosphoinositide 3-kinase (PI3K)β: effects on platelets and insulin sensitivity, using AZD6482 a novel PI3Kβ inhibitor” (J Thromb Haemost, 2012).

What was measured:
[1] = target: Serine/threonine-protein kinase mTOR (Homo sapiens, UniProt P42345); test: Inhibition of mTOR (unknown origin)
[2] = target: Insulin-like growth factor 1 receptor (Homo sapiens, UniProt P08069); test: Inhibition of human IGF1R
[3] = target: Serine/threonine-protein kinase Chk1 (Homo sapiens, UniProt O14757); test: Inhibition of human CHK1
Chain of Serine/threonine-protein kinase Chk1 (O14757 whole entry): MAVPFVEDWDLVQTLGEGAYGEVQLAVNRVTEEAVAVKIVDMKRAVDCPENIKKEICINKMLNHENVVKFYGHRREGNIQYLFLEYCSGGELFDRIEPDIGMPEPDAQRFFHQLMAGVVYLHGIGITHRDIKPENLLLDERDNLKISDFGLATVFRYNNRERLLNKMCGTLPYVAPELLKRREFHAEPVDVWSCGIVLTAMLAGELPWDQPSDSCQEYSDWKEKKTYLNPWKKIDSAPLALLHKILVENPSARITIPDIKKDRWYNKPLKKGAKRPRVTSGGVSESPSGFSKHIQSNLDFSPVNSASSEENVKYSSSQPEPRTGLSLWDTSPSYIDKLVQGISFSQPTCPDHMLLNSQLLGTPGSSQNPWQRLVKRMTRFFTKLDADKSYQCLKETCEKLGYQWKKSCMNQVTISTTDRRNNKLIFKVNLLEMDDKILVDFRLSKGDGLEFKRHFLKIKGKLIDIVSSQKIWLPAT

[4] = target: Cyclin-dependent kinase 2/cyclin E1 (Homo sapiens, UniProt P24941); test: Inhibition of human CDK2/Cyclin E; format: protein-complex assay
[5] = target: Glycogen synthase kinase-3 beta (Homo sapiens) (UniProt P49841); test: Inhibition of human GSK3b at 10 uM relative to control
Chain of Glycogen synthase kinase-3 beta (Homo sapiens) (P49841 whole entry, looked up): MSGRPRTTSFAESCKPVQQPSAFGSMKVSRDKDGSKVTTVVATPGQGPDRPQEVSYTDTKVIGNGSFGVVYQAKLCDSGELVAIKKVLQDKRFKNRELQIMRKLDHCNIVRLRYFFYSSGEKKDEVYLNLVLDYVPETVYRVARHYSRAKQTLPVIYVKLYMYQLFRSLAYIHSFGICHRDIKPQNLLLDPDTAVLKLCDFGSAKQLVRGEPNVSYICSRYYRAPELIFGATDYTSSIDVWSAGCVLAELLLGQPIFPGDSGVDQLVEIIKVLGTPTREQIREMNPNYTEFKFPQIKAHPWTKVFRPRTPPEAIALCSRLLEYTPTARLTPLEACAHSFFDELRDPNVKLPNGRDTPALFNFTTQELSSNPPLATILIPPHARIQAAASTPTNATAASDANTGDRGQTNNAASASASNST

[6] = target: cAMP-dependent protein kinase (PKA) (Homo sapiens) (UniProt P22694+P17612+P22612); test: Inhibition of PKA (unknown origin) at 10 uM relative to control; format: protein assay
[7] = target: Lymphokine-activated killer T-cell-originated protein kinase (Homo sapiens) (UniProt Q96KB5); test: Inhibition of human PBK at 10 uM relative to control
Chain of Lymphokine-activated killer T-cell-originated protein kinase (Homo sapiens) (Q96KB5 whole entry): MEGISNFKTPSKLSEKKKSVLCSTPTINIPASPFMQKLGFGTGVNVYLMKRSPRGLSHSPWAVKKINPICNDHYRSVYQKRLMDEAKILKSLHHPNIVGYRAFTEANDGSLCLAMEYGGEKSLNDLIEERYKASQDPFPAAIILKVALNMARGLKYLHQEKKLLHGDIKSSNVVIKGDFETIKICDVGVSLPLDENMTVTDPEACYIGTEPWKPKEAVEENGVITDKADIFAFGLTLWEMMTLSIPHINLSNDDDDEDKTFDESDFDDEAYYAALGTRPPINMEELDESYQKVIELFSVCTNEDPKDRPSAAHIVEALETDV

[8] = target: Calcium/calmodulin-dependent protein kinase type 1 (Homo sapiens) (UniProt Q14012); test: Inhibition of human CAMK at 10 uM relative to control
Chain of Calcium/calmodulin-dependent protein kinase type 1 (Homo sapiens) (Q14012 whole entry, looked up): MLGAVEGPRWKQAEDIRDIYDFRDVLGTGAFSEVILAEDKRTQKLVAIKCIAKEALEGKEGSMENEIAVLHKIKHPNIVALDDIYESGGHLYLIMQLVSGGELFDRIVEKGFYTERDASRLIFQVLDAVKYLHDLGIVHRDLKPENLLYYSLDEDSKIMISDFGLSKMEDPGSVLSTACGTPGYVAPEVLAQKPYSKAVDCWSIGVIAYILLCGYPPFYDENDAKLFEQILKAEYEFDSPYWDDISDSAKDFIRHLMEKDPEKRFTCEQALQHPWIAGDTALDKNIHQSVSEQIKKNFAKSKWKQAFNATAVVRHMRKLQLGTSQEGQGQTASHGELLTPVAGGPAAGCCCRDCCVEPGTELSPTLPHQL

[9] = target: Inhibitor of nuclear factor kappa-B kinase subunit beta (Homo sapiens) (UniProt O14920); test: Inhibition of human IKKb at 10 uM relative to control
Chain of Inhibitor of nuclear factor kappa-B kinase subunit beta (Homo sapiens) (O14920 whole entry): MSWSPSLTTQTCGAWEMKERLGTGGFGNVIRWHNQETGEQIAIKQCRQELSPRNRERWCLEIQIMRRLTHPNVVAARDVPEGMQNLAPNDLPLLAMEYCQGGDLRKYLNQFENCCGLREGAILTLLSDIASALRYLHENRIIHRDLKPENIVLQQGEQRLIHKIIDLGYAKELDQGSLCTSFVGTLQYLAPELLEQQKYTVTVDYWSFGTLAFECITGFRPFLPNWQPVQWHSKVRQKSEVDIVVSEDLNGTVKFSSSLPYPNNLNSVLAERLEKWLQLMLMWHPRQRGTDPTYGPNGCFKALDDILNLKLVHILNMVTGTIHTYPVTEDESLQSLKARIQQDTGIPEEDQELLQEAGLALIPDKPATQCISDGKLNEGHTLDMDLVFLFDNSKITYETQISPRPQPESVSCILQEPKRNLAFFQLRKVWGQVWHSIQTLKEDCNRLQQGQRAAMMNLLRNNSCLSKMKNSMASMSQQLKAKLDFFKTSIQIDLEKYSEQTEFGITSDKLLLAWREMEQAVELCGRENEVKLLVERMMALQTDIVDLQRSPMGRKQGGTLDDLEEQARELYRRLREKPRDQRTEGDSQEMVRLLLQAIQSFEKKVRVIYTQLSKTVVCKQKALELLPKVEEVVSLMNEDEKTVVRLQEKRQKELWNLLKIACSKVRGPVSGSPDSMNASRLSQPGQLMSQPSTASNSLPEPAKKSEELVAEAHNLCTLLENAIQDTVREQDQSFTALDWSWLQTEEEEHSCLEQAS

[10] = target: Dual specificity tyrosine-phosphorylation-regulated kinase 2 (Homo sapiens) (UniProt Q92630); test: Inhibition of human DYRK2 at 10 uM relative to control
[11] = target: Dual specificity tyrosine-phosphorylation-regulated kinase 3 (Homo sapiens) (UniProt O43781); test: Inhibition of human DYRK3 phosphorylation at 10 uM relative to control
Chain of Dual specificity tyrosine-phosphorylation-regulated kinase 3 (Homo sapiens) (O43781 whole entry): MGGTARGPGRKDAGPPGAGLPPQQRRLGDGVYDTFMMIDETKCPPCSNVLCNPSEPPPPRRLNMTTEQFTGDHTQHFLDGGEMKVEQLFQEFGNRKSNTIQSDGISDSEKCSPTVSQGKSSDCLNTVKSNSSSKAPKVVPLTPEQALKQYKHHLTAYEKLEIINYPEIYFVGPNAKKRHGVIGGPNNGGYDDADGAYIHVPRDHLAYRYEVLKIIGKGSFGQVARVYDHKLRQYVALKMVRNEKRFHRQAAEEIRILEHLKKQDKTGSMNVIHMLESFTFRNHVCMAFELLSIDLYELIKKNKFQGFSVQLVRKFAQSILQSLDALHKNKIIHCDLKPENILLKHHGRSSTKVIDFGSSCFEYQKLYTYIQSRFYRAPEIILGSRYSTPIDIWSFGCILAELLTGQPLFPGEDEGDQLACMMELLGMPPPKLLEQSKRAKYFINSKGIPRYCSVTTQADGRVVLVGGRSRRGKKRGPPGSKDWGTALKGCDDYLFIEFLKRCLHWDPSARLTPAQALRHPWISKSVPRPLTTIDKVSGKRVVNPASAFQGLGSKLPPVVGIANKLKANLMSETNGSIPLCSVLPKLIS

[12] = target: Calcium/calmodulin-dependent protein kinase kinase 2 (Homo sapiens) (UniProt Q96RR4); test: Inhibition of human CAMKKbeta at 10 uM relative to control
Chain of Calcium/calmodulin-dependent protein kinase kinase 2 (Homo sapiens) (Q96RR4 2-588 limits assumed): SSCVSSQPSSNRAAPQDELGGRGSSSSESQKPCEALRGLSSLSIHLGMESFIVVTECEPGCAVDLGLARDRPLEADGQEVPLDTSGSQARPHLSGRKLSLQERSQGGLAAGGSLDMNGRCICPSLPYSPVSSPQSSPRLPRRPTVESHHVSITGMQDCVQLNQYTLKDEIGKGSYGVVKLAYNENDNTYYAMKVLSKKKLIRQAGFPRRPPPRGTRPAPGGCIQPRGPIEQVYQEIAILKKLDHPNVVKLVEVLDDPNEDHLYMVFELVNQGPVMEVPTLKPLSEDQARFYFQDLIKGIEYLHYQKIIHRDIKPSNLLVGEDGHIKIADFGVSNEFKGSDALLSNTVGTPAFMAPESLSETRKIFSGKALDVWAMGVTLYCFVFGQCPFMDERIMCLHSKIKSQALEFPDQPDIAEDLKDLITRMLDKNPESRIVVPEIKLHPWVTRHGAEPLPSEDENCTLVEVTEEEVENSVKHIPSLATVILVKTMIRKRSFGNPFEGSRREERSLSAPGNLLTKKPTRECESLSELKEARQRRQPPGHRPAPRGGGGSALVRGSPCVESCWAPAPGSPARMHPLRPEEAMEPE

[13] = target: Serine/threonine-protein kinase BRSK2 (Homo sapiens) (UniProt Q8IWQ3); test: Inhibition of human BRSK2 at 10 uM relative to control
[14] = target: Serine/threonine-protein kinase Nek2 (Homo sapiens) (UniProt P51955); test: Inhibition of human NEK2a at 10 uM relative to control
[15] = Protein binding in rat plasma assessed as unbound fraction; format: ADME, cell-free
[16] = test system: Rattus norvegicus; test: (§1) Insulin sensitizing activity in Sprague-Dawley rat hyperinsulinemic-euglycemic glucose clamp model assessed as glucose level during infusion of human insulin at 1000 ug/kg/min, iv for 2 mins followed by 50 ug/kg/min, iv for 28 mins measured during clamp 1 by colorimetry (reference value: 8.4 +/- 0.8 mM); format: functional; conditions: time 30 min, 0.5 h
Method in brief: (§2)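 Anesthetized rats; hyperinsulinemic–euglycemic clamp with human insulin infused. A baseline clamp (Clamp1) was followed by a second clamp (Clamp2) with vehicle or drug i.v. The drug was given as a low dose (1000 μg kg−1 + 50 μg kg min−1) or a high dose (6000 μg kg−1 + 300 μg kg min−1). Steady-state glucose infusion rate for euglycemia was recorded, with plasma glucose, human insulin and total insulin; mean ± SEM, n = 4–5/group.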

[17] = test system: Rattus norvegicus; test: Insulin sensitizing activity in Sprague-Dawley rat hyperinsulinemic-euglycemic glucose clamp model assessed as basal glucose level during infusion of human insulin at 6000 ug/kg/min, iv for 2 mins followed by 300 ug/kg/min, iv for 28 mins by colorimetry (reference value: 8.1 +/- 0.7 mM); format: functional; conditions: time 30 min, 0.5 h; method in brief: as §2
[18] = test system: Rattus norvegicus; test: as §1, with “6000” for “1000”, “300” for “50”; format: functional; conditions: time 30 min, 0.5 h; method in brief: as §2
[19] = test system: Rattus norvegicus; test: Insulin sensitizing activity in Sprague-Dawley rat hyperinsulinemic-euglycemic glucose clamp model assessed as human insulin level during infusion of human insulin at 1000 ug/kg/min, iv for 2 mins followed by 50 ug/kg/min, iv for 28 mins measured during clamp 1 (reference value: 1.7 +/- 0.1 nM); format: functional; conditions: time 30 min, 0.5 h; method in brief: as §2
[20] = test system: Rattus norvegicus; test: Insulin sensitizing activity in Sprague-Dawley rat hyperinsulinemic-euglycemic glucose clamp model assessed as total insulin level during infusion of human insulin at 1000 ug/kg/min, iv for 2 mins followed by 50 ug/kg/min, iv for 28 mins measured during clamp 1 (reference value: 2.2 +/- 0.1 nM); format: functional; conditions: time 30 min, 0.5 h; method in brief: as §2
[21] = test system: Rattus norvegicus; test: Insulin sensitizing activity in Sprague-Dawley rat hyperinsulinemic-euglycemic glucose clamp model assessed as basal total insulin level during infusion of human insulin at 6000 ug/kg/min, iv for 2 mins followed by 300 ug/kg/min, iv for 28 mins (reference value: 0.3 +/- 0.1 nM); format: functional; conditions: time 30 min, 0.5 h; method in brief: as §2
[22] = test system: Rattus norvegicus; test: Insulin sensitizing activity in Sprague-Dawley rat hyperinsulinemic-euglycemic glucose clamp model assessed as total insulin level during infusion of human insulin at 6000 ug/kg/min, iv for 2 mins followed by 300 ug/kg/min, iv for 28 mins measured during clamp 2 (reference value: 2.2 +/- 0.1 nM); format: functional; conditions: time 30 min, 0.5 h; method in brief: as §2
[23] = Toxicity in Sprague-Dawley rat assessed as change in heart rate at 6000 ug/kg, iv for 2 mins followed by 300 ug/kg/min, iv for 28 mins; format: organism-based; conditions: in vivo, 6 mg/kg, 0.5 h, time 30 min
Method in brief: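 Overnight-fasted anesthetized rats got three consecutive escalating i.v. doses over 30 min each (n = 4/group). Heart rate and blood pressure were followed alongside end-of-interval blood samples for plasma drug exposure, glucose and insulin (relative HOMA index experiments).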

[24] = Toxicity in Sprague-Dawley rat hyperinsulinemic-euglycemic glucose clamp model assessed as increase in blood pressure at 6000 ug/kg/min, iv for 2 mins followed by 300 ug/kg/min, iv for 28 mins; format: organism-based; conditions: in vivo, 0.5 h, time 30 min
Method in brief: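 Anesthetized rats underwent two consecutive hyperinsulinemic–euglycemic clamps with human insulin infusion: a baseline Clamp1, then Clamp2 with vehicle or AZD6482 i.v. (n = 4–5/group). Blood pressure and heart rate were followed during control periods and after drug administration. Steady-state glucose infusion rate maintained euglycemia.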

[25] = Elimination half life in human at 40.5 to 455.8 mg, iv administered for 3 hrs via infusion by LC-MS/MS analysis; format: ADME, organism-based; conditions: in vivo, dose 40.5-455.8 mg, read-out: beta t1/2
Method in brief: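 Randomized, double-blind, placebo-controlled single ascending-dose study in healthy male volunteers aged 18–36. Each subject received a 3-h i.v. infusion (0.9–455.8 mg). Plasma levels were measured by protein precipitation and LC-MS/MS (LLOQ 0.005 μm), with non-compartmental PK analysis. Half-life was calculated only for the four highest dose groups. The 3-h sample was taken as Css.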

[26] = Volume of distribution at steady state in human at 0.9 to 455.8 mg, iv administered for 3 hrs via infusion by LC-MS/MS analysis; format: ADME, organism-based; conditions: in vivo, dose 0.9-455.8 mg
Method in brief: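 Healthy male volunteers (18–36 years) in a randomized, double-blind, placebo-controlled single ascending-dose study received a 3-h i.v. infusion. Plasma drug levels were measured by protein precipitation then LC-MS/MS (LLOQ 0.005 μm). Non-compartmental pharmacokinetic analysis was used; median (range) across dose levels reported.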

[27] = Renal clearance (0 to 24 hrs) in human at 121.5 to 364.5 mg, iv administered for 3 hrs via infusion by LC-MS/MS analysis; conditions: in vivo

Chain of Insulin-like growth factor 1 receptor (P08069 31-736 limits assumed): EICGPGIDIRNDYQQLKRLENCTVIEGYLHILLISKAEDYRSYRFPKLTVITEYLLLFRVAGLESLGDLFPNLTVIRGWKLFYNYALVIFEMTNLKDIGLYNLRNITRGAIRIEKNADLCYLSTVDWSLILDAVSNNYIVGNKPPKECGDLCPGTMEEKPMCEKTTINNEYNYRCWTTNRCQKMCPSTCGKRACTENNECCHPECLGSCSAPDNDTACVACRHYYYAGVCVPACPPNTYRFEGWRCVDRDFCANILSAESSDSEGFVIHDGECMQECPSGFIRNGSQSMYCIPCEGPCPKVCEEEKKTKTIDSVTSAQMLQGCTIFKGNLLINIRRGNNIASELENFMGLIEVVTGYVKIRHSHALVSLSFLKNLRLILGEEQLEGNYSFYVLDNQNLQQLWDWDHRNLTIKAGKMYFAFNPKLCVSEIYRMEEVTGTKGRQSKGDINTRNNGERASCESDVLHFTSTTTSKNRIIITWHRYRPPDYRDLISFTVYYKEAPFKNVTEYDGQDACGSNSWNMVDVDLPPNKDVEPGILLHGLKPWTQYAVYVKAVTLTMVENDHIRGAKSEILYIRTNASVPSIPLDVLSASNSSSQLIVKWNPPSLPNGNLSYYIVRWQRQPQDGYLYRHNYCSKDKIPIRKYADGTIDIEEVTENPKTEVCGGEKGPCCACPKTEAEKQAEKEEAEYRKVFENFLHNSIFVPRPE
Chain of Insulin-like growth factor 1 receptor (P08069 741-1367 limits assumed): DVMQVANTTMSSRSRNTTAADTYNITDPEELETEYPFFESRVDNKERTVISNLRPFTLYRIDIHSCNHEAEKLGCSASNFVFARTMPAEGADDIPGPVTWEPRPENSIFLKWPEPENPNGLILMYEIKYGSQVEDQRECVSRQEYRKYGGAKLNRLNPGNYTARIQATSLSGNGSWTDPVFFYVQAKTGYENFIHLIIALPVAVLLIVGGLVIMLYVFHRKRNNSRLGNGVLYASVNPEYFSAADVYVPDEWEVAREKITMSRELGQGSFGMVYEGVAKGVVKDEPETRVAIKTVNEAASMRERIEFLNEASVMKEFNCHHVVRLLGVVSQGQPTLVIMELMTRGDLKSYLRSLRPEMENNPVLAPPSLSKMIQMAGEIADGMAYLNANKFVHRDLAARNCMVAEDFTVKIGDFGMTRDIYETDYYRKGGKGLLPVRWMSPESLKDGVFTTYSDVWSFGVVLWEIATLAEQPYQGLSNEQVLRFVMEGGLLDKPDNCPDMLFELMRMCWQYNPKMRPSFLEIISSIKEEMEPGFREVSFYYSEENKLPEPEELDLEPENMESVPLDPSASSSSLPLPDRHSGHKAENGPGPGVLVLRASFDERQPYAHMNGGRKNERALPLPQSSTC

Cc1cc([C@@H](C)Nc2ccccc2C(=O)O)c2nc(N3CCOCC3)cc(=O)n2c1 [AZD-6482]
IC50 [1]: 8 µM | IC50 [2]: > 258 µM | IC50 [3]: > 1000 µM | IC50 [4]: > 1000 µM | inhibition [5]: 21% | inhibition [6]: -7.5% | inhibition [7]: 6.9% | inhibition [8]: 9.7% | inhibition [9]: -8.9% | inhibition [10]: 18% | inhibition [11]: 16% | inhibition [12]: 14% | inhibition [13]: 2.5% | inhibition [14]: 1.3% | fraction unbound [15]: 0.11 | Activity [16]: 7.3 mM | Activity [17]: 7.7 mM | Activity [18]: 7.6 mM | Activity [19]: 1.8 nM | Activity [20]: 2.2 nM | Activity [21]: 0.4 nM | Activity [22]: 3.4 nM | Activity [23]: Non-Toxic | Activity [24]: 15 mmHg | half-life [25]: ~20 min | Vd [26]: 48 L | CL renal at 3 h [27]: 1.5 mL/min
